From ChEMBL document CHEMBL3045217, “Factors affecting the synergy of thiabendazole, sodium bicarbonate, and heat to control postharvest green mold of citrus fruit” (J Agric Food Chem, 2008) come the findings set out here.

For series [1], the system named is Penicillium digitatum. Kind of series: Fungicidal activity against Penicillium digitatum infected Valenica oranges assessed as fruit weight loss at 200 mg/L treated for 1 min at 50 degC postharvest at 20 hr after fungal conidial inoculation measured after 14 days of storage at 17 degC (water Rvb = 6.18%). The series is classed as functional.
Series [2] has as its system Penicillium digitatum. Kind of series: Fungicidal activity against Penicillium digitatum infected Valenica oranges assessed as fruit weight loss at 400 mg/L treated for 1 min at 40 degC postharvest at 20 hr after fungal conidial inoculation measured after 14 days of storage at 17 degC in presence of 0.5% SBC (water Rvb = 7.90%). It is filed as functional.
The test system of series [3] is Penicillium digitatum. Kind of series: Fungicidal activity against Penicillium digitatum infected Valenica oranges assessed as fruit weight loss at 400 mg/L treated for 1 min at 40 degC postharvest at 20 hr after fungal conidial inoculation measured after 14 days of storage at 17 degC (water Rvb = 6.24%). The series is classed as functional.
For series [4], the system named is Penicillium digitatum. Kind of series: Fungicidal activity against Penicillium digitatum infected Valenica oranges assessed as fruit weight loss at 600 mg/L treated for 1 min at 20 degC postharvest at 20 hr after fungal conidial inoculation measured after 14 days of storage at 17 degC in presence of 2% SBC (water Rvb = 8.02%). It is filed as functional.
The test system of series [5] is Penicillium digitatum. Kind of series: Fungicidal activity against TBZ-resistant Penicillium digitatum infected Valencia oranges assessed as postharvest green mold incidence at 200 mg/L treated for 1 min at 50 degC at 20 hr after fungal conidial inoculation measured after 7 days of storage at 20 degC (water Rvb = 56.7%). The series is classed as functional.
The subject of series [6] is Penicillium digitatum. Kind of series: Fungicidal activity against TBZ-resistant Penicillium digitatum infected Nova mandarins assessed as postharvest green mold incidence at 600 mg/L treated for 1 min at 20 degC at 20 hr after fungal conidial inoculation measured after 5 days of storage at 20 degC (water Rvb = 100%). It is filed as functional.
Series [7] deals with Penicillium digitatum. Kind of series: Fungicidal activity against TBZ-sensitive Penicillium digitatum infected Nova mandarins assessed as postharvest green mold incidence at 400 mg/L treated for 1 min at 40 degC at 20 hr after fungal conidial inoculation measured after 5 days of storage at 20 degC in presence of 2% SBC (water Rvb = 88.3%). It is filed as functional. An outline of the steps: (§1)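 Fruit were surface-disinfected in 1 g/L hypochlorite for 30 s, rinsed, dried, then wounded twice equatorially (2 mm × 2 mm rod). Inoculation was a 1 min dip in P. digitatum conidia, 1 × 10^5 conidia/mL final. Fruit were held 20 h at 20 °C and 90% RH, dipped 1 min (SBC wt/vol), and air-dried. Storage was 20 °C, 90% RH. Decay incidence (% fruit with lesions) was scored at 5 d for mandarins and 7 d for oranges. Three replicates of 40 fruit were used; arcsin-transformed data were compared by LSD, p ≤ 0.05.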

In series [8] the test system is Penicillium digitatum. Kind of series: Fungicidal activity against TBZ-sensitive Penicillium digitatum infected Nova mandarins assessed as postharvest green mold incidence at 600 mg/L treated for 1 min at 20 degC at 20 hr after fungal conidial inoculation measured after 5 days of storage at 20 degC in presence of 1% SBC (water Rvb = 96.7%). The series is classed as functional. Put shortly:
as §1

The test system of series [9] is Fruit. Kind of series: Drug residues in Citrus sinensis cvs. Valencia late (Valencia oranges) at 600 mg/L treated for 1 min at 20 degC postharvest measured after 20 days of storage at 17 degC by GC analysis. The series is classed as ADME. An outline of the steps:
(§2)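 'Valencia' oranges were dipped 1 min in TBZ at 600 mg/L (20 °C, ±0.5, 1 or 2% wt/vol SBC), 400 mg/L (40 °C, ±SBC) or 200 mg/L (50 °C, alone), then air-dried. They were sampled at 0, 10 and 20 days at 17 °C. Peel of five fruit was frozen, and 5 g of homogenate was extracted with ethyl acetate/hexane (1/1) plus NaCl. The extract was dried under N2, taken up in acetone and analysed by GC. Results are mg/kg on a whole-fruit basis.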

The test system of series [10] is Fruit. Kind of series: Drug residues in Citrus sinensis cvs. Valencia late (Valencia oranges) at 400 mg/L treated for 1 min at 40 degC postharvest measured after 10 days of storage at 17 degC in presence of 2% SBC by GC analysis. It is filed as ADME. Put shortly:
as §2

In series [11] the test system is Fruit. Kind of series: Total drug residues in Citrus sinensis cvs. Salustiana (Salustiana oranges) fruit at 600 mg/L treated for 1 min at 20 degC postharvest measured after overnight incubation at 17 degC in presence of 2% SBC by GC analysis. The series is classed as ADME. Put shortly:
(§3)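 'Salustiana' oranges were water-washed, dried, dipped, then dried overnight at 17 °C in the dark. Unextracted fruit were used for total residues. Peel from five oranges was frozen at -18 °C. 5 g homogenized peel was extracted with 10 mL ethyl acetate/hexane (1/1) plus 2 g NaCl, shaken 30 min, then 1 mL of organic layer was dried under N2, redissolved in acetone, and run by GC without cleanup. Results are on a whole-fruit basis.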

Series [12] relates to Fruit. Kind of series: Total drug residues in Citrus sinensis cvs. Salustiana (Salustiana oranges) fruit at 600 mg/L treated for 1 min at 20 degC postharvest measured after overnight incubation at 17 degC by GC analysis. It is filed as ADME. Put shortly: as §3
For series [13], the system named is Inner fruit. Kind of series: Drug residues in Citrus sinensis cvs. Salustiana (Salustiana oranges) inner fruit at 600 mg/L treated for 1 min at 20 degC postharvest measured after overnight incubation at 17 degC in presence of 2% SBC by GC analysis. It is filed as ADME. An outline of the steps:
(§4)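 'Salustiana' oranges were washed with water and air-dried. They were dipped 1 or 3 min in TBZ 600 mg/L at 20 or 50 °C, or 1 min in TBZ 600 mg/L plus 2% SBC at 20 °C, then dried overnight at 17 °C in the dark. Surface residue was taken by water extraction and wax residue by chloroform extraction. Inner residue was measured in fruit after both extractions. Extracts were dried under N2, taken up in acetone and analysed by GC. Values are mg/kg on a whole-fruit basis.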

Series [14] has as its system Fruit. Kind of series: Drug residues in Citrus sinensis cvs. Valencia late (Valencia oranges) at 400 mg/L treated for 1 min at 40 degC postharvest measured after 10 days of storage at 17 degC in presence of 0.5% SBC by GC analysis. The series is classed as ADME. Put shortly:
as §2

Series [15] deals with Fruit. Kind of series: Drug residues in Citrus sinensis cvs. Valencia late (Valencia oranges) at 600 mg/L treated for 1 min at 20 degC postharvest measured after 10 days of storage at 17 degC in presence of 1% SBC by GC analysis. The series is classed as ADME. Put shortly:
as §2

The test system of series [16] is Fruit. Kind of series: Drug residues in Citrus sinensis cvs. Valencia late (Valencia oranges) at 400 mg/L treated for 1 min at 40 degC postharvest measured immediately post-drug treatment in presence of 1% SBC by GC analysis. The series is classed as ADME. An outline of the steps:
as §2

The subject of series [17] is Fruit. Kind of series: Drug residues in Citrus sinensis cvs. Valencia late (Valencia oranges) at 600 mg/L treated for 1 min at 20 degC postharvest measured immediately post-drug treatment in presence of 0.5% SBC by GC analysis. The series is classed as ADME. Put shortly: as §2
The subject of series [18] is Penicillium digitatum. Kind of series: Fungicidal activity against TBZ-resistant Penicillium digitatum infected Nova mandarins assessed as postharvest green mold incidence at 600 mg/L treated for 1 min at 20 degC at 20 hr after fungal conidial inoculation measured after 5 days of storage at 20 degC in presence of 2% SBC (water Rvb = 61.7%). It is filed as functional.

Series [19] has as its system Inner fruit. Kind of series: Drug residues in Citrus sinensis cvs. Salustiana (Salustiana oranges) inner fruit at 600 mg/L treated for 1 min at 20 degC postharvest measured after overnight incubation at 17 degC by GC analysis. It is filed as ADME. Put shortly: as §4

As to `c1ccc2[nH]c(-c3cscn3)nc2c1` [THIABENDAZOLE], the Activity in the series on Penicillium digitatum [1] is on record as 5.8%; in the series on Penicillium digitatum [2] it was 8.39%; in the series with Penicillium digitatum [3], 6.26%; in the series with Penicillium digitatum [4] it was 9.38%; with Penicillium digitatum [5] it was 37.5%; in the series on Penicillium digitatum [6], 98.3%. The results for the Activity with Penicillium digitatum [7], in the series with Penicillium digitatum [8] and in the series on Penicillium digitatum [18] were 3.3%, 3.3% and 40%, respectively. For the same compound, the Drug uptake in the series with Fruit [9] amounted to 1.54 mg/kg; in the series on Fruit [10], 0.65 mg/kg; in the series with Fruit [11] it was 0.91 mg/kg; in the series on Fruit [12], 1.04 mg/kg; in the series with Inner fruit [13] it was 0.01 mg/kg; with Fruit [14], 0.76 mg/kg. Moreover, the Drug uptake in the series with Fruit [15] turned out to be 1.45 mg/kg; with Fruit [16], 0.75 mg/kg; in the series on Fruit [17], 1.25 mg/kg; in the series with Inner fruit [19] it was 0.13 mg/kg.
